# From PubChem BioAssay
# Hits are enriched below; roughly 2.9% of the tested compounds scored in any of these assays.
# ADAM17 inh = inhibitors of human ADAM17; P78536; recombinant ADAM17, EDANS/DABCYL FRET peptide cleavage; inhibition, % at 6.95 µM; 370,000 tested, 0.83% active; AID 720648;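 active means inhibition above the mean of compounds lying between control limits plus 3 SD, set per campaign, cut at about 8.5% in these data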;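 further: 0% = DMSO-only wells as the low control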
# Target sequence (P78536 215-824 limits assumed): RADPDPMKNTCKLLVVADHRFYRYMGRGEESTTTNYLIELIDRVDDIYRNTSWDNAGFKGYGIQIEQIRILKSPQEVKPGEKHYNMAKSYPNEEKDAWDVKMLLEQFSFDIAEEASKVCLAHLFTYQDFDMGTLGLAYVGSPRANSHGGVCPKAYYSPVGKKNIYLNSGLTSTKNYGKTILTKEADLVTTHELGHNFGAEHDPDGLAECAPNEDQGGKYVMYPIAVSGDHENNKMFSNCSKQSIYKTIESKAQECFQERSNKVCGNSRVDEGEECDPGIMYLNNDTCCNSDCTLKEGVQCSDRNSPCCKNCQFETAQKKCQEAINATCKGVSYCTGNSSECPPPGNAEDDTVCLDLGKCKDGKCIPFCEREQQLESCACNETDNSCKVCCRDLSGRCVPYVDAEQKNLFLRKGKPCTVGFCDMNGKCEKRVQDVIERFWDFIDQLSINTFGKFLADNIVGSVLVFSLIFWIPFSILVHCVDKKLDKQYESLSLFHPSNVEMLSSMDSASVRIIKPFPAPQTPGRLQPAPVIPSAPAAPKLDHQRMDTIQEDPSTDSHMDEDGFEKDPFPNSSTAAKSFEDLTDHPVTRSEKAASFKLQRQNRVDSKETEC
# ADAM10 inh = inhibitors of human ADAM10; O14672; recombinant ADAM10, EDANS/DABCYL FRET peptide cleavage, 3 h; inhibition, % at 7 µM; 370,000 tested, 0.62% active; AID 720582;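 active means inhibition above a per-campaign cutoff equal to the mean of compounds falling between control-based bounds plus 3 SD, cut at about 20% in these data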;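 further: 0% = DMSO wells while the 100% control is not disclosed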
# NRP1-CendR mod = NRP-1/CendR interaction modulation | O14786 | FAM-RPARPAR peptide binding to NRP-1, fluorescence polarization | inhibition, % at 25 µM | 360,000 tested, 0.85% active | AID 602438;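 active means inhibition or corrected inhibition above about 18%, plus a signal ratio from 0.5 to 1.5, limit read from the data, passing the limit was not always enough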
# CaV13 FRET inh = Disruptors of the CACNA1D IQ motif to Ca2+-dependent inactivation inhibitor domain association, primary screening, Förster resonance energy transfer in intact living …; inhibition, % at 12.3 µM; 340,000 tested, 0.098% active; HEK cells, CFP/YFP FRET ICDI-IQ, plate reader, 10 min; percent FRET-ratio fall versus neutral wells; AID 743397;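 active means mean replicate inhibition of at least 30% and at least 1% of replicates passing that level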;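 further: 0% = median of the neutral control wells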
# Arr AP2 block = blocks beta-arrestin peptide binding to AP2 adaptin. FITC-arrestin peptide / GST-AP2 beads, flow cytometry; AP2 beta2 appendage carries R879A mutation. inhibition, % at 10 µM. 340,000 tested, 0.31% active. AID 504490;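 active means inhibition above a set limit, near 3 SD of compounds lacking own fluorescence, cut at about 54% in these data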;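 further: plate controls were DMSO wells for no effect and 5 µM unlabelled arrestin peptide for full effect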
#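 System: GST-AP2 R879A glutathione beads; medium: PBS, Tween 20 0.05%, BSA 0.1%; reagent: fluorescein-tagged arrestin peptide at 50 nM final; schedule: pre-incubation 12 min, peptide binding 1 h, room temperature; detection: flow cytometry, FL1 (488/535 nm); read-out: inhibition as reduced fluorescein signal on beads, percent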
# FAS TE block = FAS thioesterase (human) inhibition. 360,000 tested, 0.67% active. AID 602261. recombinant FAS-TE, OMFH fluorogenic substrate, fluorescence endpoint. P49327. inhibition, % at 15 µM;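 active means compounds whose normalised, plate-corrected inhibition of enzyme fluorescence in the single-dose primary screen is 50% or more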;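 further: 0% = DMSO with enzyme and 100% = substrate without enzyme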
# ADAM10 confirm = human ADAM10 inhibition, confirmation; shares compounds with ADAM10 inh; ADAM10 QFRET peptide cleavage, EDANS fluorescence; inhibition, % at 6.95 µM; 2,100 tested, 1% active;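 active means inhibition above about 20% chosen separately for each screening run, limit read from the data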;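 further: 0% = DMSO wells and 100% = marimastat wells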
# ADAM17 counter = counter-screen for ADAM10 exosite inhibitors: inhibitors of human ADAM17; shares compounds with ADAM10 inh; ADAM17 QFRET peptide cleavage, EDANS fluorescence; inhibition, % at 6.95 µM; 2,100 tested, 0.5% active; AID 743214;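 active means mean triplicate inhibition above the solvent-only control wells' mean plus 3 SD, cut at about 12% in these data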;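 further: 0% = DMSO wells and 100% = marimastat wells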
# * hit, by the source's call; x = not tested or not shown; ! = not confirmed by another sample.
SMILES,ADAM17 inh,ADAM10 inh,NRP1-CendR mod,CaV13 FRET inh,Arr AP2 block,FAS TE block,ADAM10 confirm,ADAM17 counter
O=C(C[C@@H]1CC[C@@H](NC(=O)Nc2cccc(F)c2)[C@@H](CO)O1)NCC1CCCCC1,-3.1,-0.5,7.7,-4.1,x,x,x,x
CCn1c(CNC(=O)COc2ccc(C(C)C)cc2)nnc1SCC(=O)Nc1ccc(F)cc1,4.1,2.6,-3.8,x,10.3,20.3,x,x
COc1cc(O)c2c(=O)c3c(O)ccc(O)c3oc2c1,2.2,82.6*,-5.4,x,13.6,-4.1,3.0,0.1
CCCCCNC(=O)C(c1cc2ccccc2o1)n1c(=O)c(-c2cc3ccccc3[nH]2)nc2ccccc21 (centres undefined),-33.0,-75.5,8.9,-5.0,x,x,x,x
Cc1cc(Nc2ccccc2)n(-c2nc3ccccc3[nH]2)n1,5.0,20.9*,10.8,-5.2,21.4,23.5,8.9,3.2
C=CCOC(=O)Nc1nc(CCNC(=O)OC(C)(C)C)c(C(=O)OC)s1,-4.4,-14.9,-4.2,-17.6,x,x,x,x
Cc1cc(C)cc(NC(=S)N2CCN(c3ncccn3)CC2)c1,0.5,34.7*,0.4,-2.7,-0.1,-1.1,2.0,0.3
ON=C1c2ccccc2-c2ccc(Br)cc21,8.4,26.2*,-4.3,-10.3,-2.1,-89.9,1.6,1.3
CCNc1nc(NC(C)C)nc(SCCOc2ccc(C)cc2)n1,7.1,23.6*,-7.2,x,-2.3,20.3,6.9,1.4
CCOC(=O)c1ccc(NC(=O)CSc2nnc(-c3cccc(C)c3)n2C)cc1,0.3,-8.6,x,x,x,x,x,x
COC(=O)[C@]12C[C@H](CC(=O)NCC3CCCCC3)C(=O)N(Cc3ccccc3)C1=C[C@H](COCc1ccccc1)O[C@@H]2C,0.4,6.0,x,x,x,x,x,x
COC(=O)/C=C1\OC(C2CC2)c2ccccc21 (centres undefined),-2.8,-4.7,-0.9,-12.6,x,x,x,x
COc1ccccc1-n1c(SCC(=O)c2ccc(O)cc2O)nc2cc([N+](=O)[O-])ccc21,7.9,25.7*,-5.1,-15.3,-7.7,24.8,9.1,2.7
N#Cc1ccc(Cn2ccc3ccc(-c4ccc5ccn(C(=O)C6CC6)c5c4)cc32)cc1,-10.2,-40.1,x,x,x,x,x,x
CCOC(=O)COc1ccc(C(C)c2ccc(NC(=O)OC(C)(C)C)cc2)cc1 (centres undefined),8.3,20.6*,x,x,x,x,6.0,1.8
Cc1ccc(Oc2ccc(-c3nc(N)nc(N)n3)cc2)cc1C,5.2,19.8*,8.1,-4.1,-0.5,15.2,2.5,1.0
CC(=O)c1cccc(NC(=O)c2cccc3c(-c4cccnc4)coc23)c1,0.0,-2.6,-15.8,-5.0,x,-5.7,x,x
O=C(NCc1ccc2c(c1)OCO2)c1ccc(CSCc2ccccc2Cl)o1,6.7,23.2*,-2.0,-6.9,25.1,28.6,8.0,3.6
C/C(N)=C(/C#N)C(=O)CSc1nn(-c2ccc(Cl)cc2)c(=S)s1,8.2,23.6*,-6.5,-2.0,18.4,28.4,4.2,1.1
Cc1nc2sc(C(=O)NCc3ccncc3)c(N)c2c(C)c1Cl,-5.5,-16.4,x,x,x,x,x,x
O=C(C(=O)N1CCN(c2ccccc2)CC1)c1ccco1,-1.2,-2.2,8.0,-17.2,x,x,x,x
Cc1ccc(NC(=S)N2CCN(c3ccccn3)CC2)cc1C,2.9,20.9*,5.3,-3.3,3.0,0.4,1.2,0.9
CCCCOc1ccc(S(=O)(=O)N2CCCCC2)cc1,-1.6,3.1,8.1,-6.1,-13.6,22.6,x,x
COc1cc(C2C(C#N)=C(N)OC3=C2C(=O)CC(C)(C)C3)c([N+](=O)[O-])cc1OC (centres undefined),-28.2,-103.8,7.4,-4.3,17.4,-11.0,x,x
Cc1cn([C@H]2C[C@H](O)[C@@H](/C=C/C(=O)NCCc3ccc4c(c3)OCO4)O2)c(=O)[nH]c1=O,-3.1,-0.1,4.3,-4.4,x,-5.1,x,x
SMILES,ADAM17 inh,ADAM10 inh,NRP1-CendR mod,CaV13 FRET inh,Arr AP2 block,FAS TE block,ADAM10 confirm,ADAM17 counter
O=C(c1ccccc1O)N1N=C(C(F)(F)F)CC1(O)c1ccc([N+](=O)[O-])cc1 (centres undefined),5.6,26.9*,7.2,-5.7,-15.2,29.6,1.4,-0.2
O=C(NCCCc1ccccc1)c1ccccc1,-3.5,0.8,2.9,-2.6,20.0,-8.6,x,x
Oc1ccc(-c2nccc(-c3ccc(Br)cc3)n2)cc1,6.1,20.4*,6.0,-5.3,8.0,8.4,5.5,1.7
Cc1ccc(OCC(=O)NNC(=O)c2cc(S(=O)(=O)N(C)C)ccc2N2CCCC2)cc1,0.9,-13.4,-12.9,-11.6,x,-7.4,x,x
COCCNC(=O)[C@@H]1CCCN1S(=O)(=O)c1cccc2cccnc12,-5.9,-6.9,6.6,-10.7,-4.0,-2.7,x,x
COc1ccc2c(c1)OC[C@H]1[C@@H]2N2C(=O)CNC(=O)[C@@]2(C)[C@H]1c1ccccc1,-4.2,-2.4,17.5,-11.0,4.9,-6.8,x,x
COc1ccc2c(c1)OC[C@H]1[C@H]2N2C(=O)CN(Cc3ccccc3)C(=O)[C@@]2(C)[C@H]1c1ccccc1,7.9,22.9*,-13.4,-9.8,9.2,48.6,3.9,1.4
CC(C)(C)NC(=O)[C@@H]1C[C@@H]2CCCC[C@@H]2CN1C[C@@H](O)[C@H](Cc1ccccc1)NC(=O)[C@H](CC(N)=O)NC(=O)c1ccc2ccccc2n1,8.2,26.3*!,2.5,-5.6,29.3,34.9,1.9,-0.1
COc1ccc(/C=N/NC(=O)c2cccnc2)cc1CSc1nc2ccccc2s1,0.4,3.7,2.6,-7.6,16.4,7.8,x,x
NC(=O)c1csc(CCNC(=O)c2ccccc2)n1,-0.1,5.0,5.3,-9.2,x,-11.0,x,x
Cc1ccc(C(=O)NNC(=S)NC(=O)c2ccccc2)cc1,5.5,23.5*,-9.2,-4.4,17.1,-4.9,0.8,0.9
Cc1ccc(F)cc1C(=O)N1CCCC(c2cc(C(=O)Nc3ccccc3Cl)no2)C1 (centres undefined),3.3,1.5,9.2,-5.8,x,20.5,x,x
CC(=O)c1ccc(NC(=O)Nc2ccc(NS(=O)(=O)c3ccc(C)cc3)cc2)cc1,6.9,23.9*,5.0,-5.0,-34.2,23.9,5.5,0.8
Cc1ccc(NC(=O)CSc2nc(NS(=O)(=O)c3ccc(C)cc3)cc(=O)[nH]2)cc1,7.0,23.0*,-6.6,-5.8,-0.2,39.1,7.5,1.3
O=C(Nc1ccc(Cl)c([N+](=O)[O-])c1)C(Sc1ccccc1)c1ccccc1 (centres undefined),11.5*,26.2*,-10.3,-3.3,0.5,44.1,8.4,2.9
NS(=O)(=O)c1ccc(NCc2ccccc2OCc2ccc(F)cc2)cc1,4.4,10.0,6.7,0.0,25.1,13.3,x,x
COc1ccc([C@@H]2[C@@H]3C(=O)N(C(C)(C)C)C(=O)[C@@H]3[C@]3(Cc4ccccc4)C(=O)N(c4ccc(OC)cc4)C(=O)N23)cc1,1.6,23.4*,4.6,-10.1,-4.6,12.3,0.8,0.3
